From ChEMBL document CHEMBL1123164, “Analogues of poison ivy urushiol. Synthesis and biological activity of disubstituted n-alkylbenzenes” (1986)

Assays:
Type in all cases: functional
[1] = organism: Cavia porcellus; experiment: Allergenic cross-reactivity was expressed as number of guinea pig with a positive skin reaction versus number tested upon sensitizing them to poison ivy urushiol; 0/8
Summary of the method: (§1)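 Guinea pigs sensitized topically with 1 mg purified poison ivy urushiol in 0.15 mL acetone on dorsal neck skin (about 10 cm2). Sensitivity was checked with 2 μg PDC in acetone on shaven abdominal skin. Test compounds (10 and 30 μg in acetone) went on abdominal sites. Animals counted positive for erythema/edema at 24, 48 and 72 h, alongside urushiol controls.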

[2] = test system: Cavia porcellus; experiment: Skin test reactivity (intensity of erythema and edema) was measured in guinea pig sensitized to poison ivy urushiol by Draize method
Summary of the method: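 Urushiol-sensitized guinea pigs (1 mg in 0.15 mL acetone, dorsal neck) received eliciting doses in acetone on abdominal skin. Erythema and edema were scored 0–4 by Draize at 24, 48 and 72 h and averaged per group. Irritancy was tested with similar doses on nonsensitized animals.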

[3] = organism: Cavia porcellus; experiment: The dose which shows the cross-reactivity with guinea pig sensitized to poison ivy urushiol; summary of the method: as §1
[4] = organism: Cavia porcellus; experiment: Allergenic cross-reactivity was expressed as number of guinea pig with a positive skin reaction versus number tested upon sensitizing them to poison ivy urushiol; 7/7; summary of the method: as §1
[5] = organism: Cavia porcellus; experiment: Allergenic cross-reactivity was expressed as number of guinea pig with a positive skin reaction versus number tested upon sensitizing them to poison ivy urushiol; 5/9; summary of the method: as §1
[6] = organism: Cavia porcellus; experiment: Allergenic cross-reactivity was expressed as number of guinea pig with a positive skin reaction versus number tested upon sensitizing them to poison ivy urushiol; 0/7; summary of the method: as §1
[7] = organism: Cavia porcellus; experiment: Allergenic cross-reactivity was expressed as number of guinea pig with a positive skin reaction versus number tested upon sensitizing them to poison ivy urushiol; 0/15; summary of the method: as §1
[8] = organism: Cavia porcellus; experiment: Allergenic cross-reactivity was expressed as number of guinea pig with a positive skin reaction versus number tested upon sensitizing them to poison ivy urushiol; 2/9; summary of the method: as §1

SMILES	Activity [1]	Activity [2]	Dose [3] [µg]	Activity [4]	Activity [5]	Activity [6]	Activity [7]	Activity [8]
CCCCCCCCCCCCCCc1c(O)cccc1O	0	0	10	–	–	–	–	–
CCCCCCCCCCCCCCCc1cccc(O)c1N	–	2.9	10	7	–	–	–	–
CCCCCCCCCCCCCCCc1cc(O)cc(O)c1 [CARDOL]	–	0.6	30	–	5	–	–	–
CCCCCCCCCCCCCc1cccc(O)c1NS(C)(=O)=O	–	0	10	–	–	0	–	–
CCCCCCCCCCCCCCCc1cccc(N)c1O	–	2.4	10	7	–	–	–	–
CCCCCCCCCCCCCCCCCc1cccc(O)c1NS(C)(=O)=O	–	0	10	–	–	0	–	–
CCCCCCCCCCCCCCCc1ccc(O)cc1O	–	0	30	–	–	–	0	–
CCCCCCCCCCCCCCCc1ccc(O)c(O)c1	–	0.1	1	–	–	–	–	2
CCCCCCCCCCCCCCCc1cccc(NS(C)(=O)=O)c1O	–	0	10	–	–	0	–	–
CCCCCCCCCCCCCc1cccc(O)c1N	–	2.9	10	7	–	–	–	–
CCCCCCCCCCCCCCCc1cc(O)ccc1O	–	0	1	–	–	–	0	–
CCCCCCCCCCCCCCCc1cccc(O)c1NS(C)(=O)=O	–	0	10	–	–	0	–	–
CCCCCCCCCCCCCCCCCc1cccc(O)c1N	–	2.9	10	7	–	–	–	–
